The source of these data is ChEMBL document CHEMBL1154219, “New Ras CAAX mimetics: design, synthesis, antiproliferative activity, and RAS prenylation inhibition” (Bioorg Med Chem Lett, 2009).

What is called inhibition is the drop in the measured response relative to a control, in per cent. The IC50 is the concentration needed to halve the response being measured.

The species entered for experiment [1] is Homo sapiens. Description: Inhibition of Ras protein protein prenylation in HSMC assessed as unprenylated Ras accumulation at 50 uM after 72 hrs by Western blot analysis. The method, boiled down:
(§1)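 Human aortic SMCs seeded at 4 × 10⁵ cells per 60 mm dish. Growth-arrested in 0.4% FCS for 72 h, then exposed to compound in 10% FCS for 72 h at 37 °C (DMSO ≤0.5%). Cells lysed on ice in Tris pH 7.5/NaCl/NP-40 buffer with protease inhibitors; lysates cleared, protein measured by BCA. SDS-PAGE under reducing conditions, anti-Ras immunoblot, ECL detection. Unprenylated Ras seen as the slower-migrating band.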
(In general: Immunoblotting shows a protein as a band on a membrane.)

For experiment [2], the species on record is Homo sapiens. Description: Inhibition of Ras protein protein prenylation in HSMC assessed as unprenylated Ras accumulation at 75 uM after 72 hrs by Western blot analysis. The method in brief: as §1
Experiment [3] can be described thus: Antiproliferative activity against HSMC after 72 hrs. As to conditions: Homo sapiens. The experiment is classed as functional. The method in brief:
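Human aortic SMCs seeded at 8 × 10⁴ cells per 35 mm dish in DMEM with 10% FCS. After 24 h, switched to 0.4% FCS for 72 h to arrest growth. Then refed with 10% FCS with or without compound (DMSO, final ≤0.5%) for 72 h at 37 °C. Cells trypsinized and counted by Coulter counter. IC50 obtained by linear regression of log concentration versus logit.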

For experiment [4], the species on record is Homo sapiens. Description: Inhibition of Ras protein protein prenylation in HSMC assessed as unprenylated Ras accumulation at 25 uM after 72 hrs by Western blot analysis. The method in brief: as §1
The species named for experiment [5] is Homo sapiens. Description: Inhibition of Ras protein protein prenylation in HSMC assessed as unprenylated Ras accumulation at 10 uM after 72 hrs by Western blot analysis. The method in brief: as §1
The nature of experiment [6]: Inhibition of Ras protein protein prenylation in HSMC assessed as unprenylated Ras accumulation after 72 hrs by Western blot analysis. The arrangement: species or system Homo sapiens. The method, boiled down: as §1

Structures are written as SMILES. Active and inactive are the calls of the source. The rule behind the calls is not given here.

`COC(=O)CNC(=O)c1ccc(OC[C@@H]2COc3ccccc3O2)cc1-c1ccccc1OC`: the inhibition result in the experiment filed under Homo sapiens [1] and in the experiment filed under Homo sapiens [2] was “inactive” each time. In experiment [3], this molecule gave an IC50 of 35 µM.

As to `COC(=O)CNC(=O)c1ccc(OC[C@H]2COc3ccccc3O2)cc1-c1ccccc1C`, the inhibition in the experiment listed under Homo sapiens [1] is 35%. Moreover, inhibition in experiment [3] was half-maximal at 27 µM (IC50).

Turning to `COC(=O)[C@H](CC(C)C)NC(=O)c1ccc(OC[C@@H]2COc3ccccc3O2)cc1-c1ccccc1C`, the inhibition entry in the experiment listed under Homo sapiens [1] and in the experiment filed under Homo sapiens [4] was “inactive” throughout. In experiment [3], this molecule registered a half-inhibitory concentration (IC50) of 5.2 µM.

Regarding `COC(=O)[C@H](CCSC)NC(=O)c1ccc(C(=O)NC[C@@H]2COc3ccccc3O2)cc1-c1ccccc1OC`, the concentration for half-maximal inhibition (IC50) in experiment [3] amounted to 647 µM.

In experiment [3], `COC(=O)CNC(=O)c1ccc(C(=O)NC[C@@H]2COc3ccccc3O2)cc1-c1ccccc1C` registered an IC50 of 89 µM.

Molecule `COC(=O)[C@H](CCSC)NC(=O)c1ccc(OC[C@H]2COc3ccccc3O2)cc1-c1ccccc1OC` displayed an IC50 in experiment [3] of 230 µM.

In turn, `COC(=O)[C@H](CC(C)C)NC(=O)c1ccc(C(=O)NC[C@@H]2COc3ccccc3O2)cc1-c1ccccc1OC` had a half-inhibitory concentration (IC50) in experiment [3] of 469 µM.

`COC(=O)[C@H](CCSC)NC(=O)c1ccc(C(=O)NC[C@@H]2COc3ccccc3O2)cc1-c1ccccc1C` gave a half-maximal inhibitory concentration (IC50) in experiment [3] of 533 µM.

Molecule `COC(=O)[C@H](CCSC)NC(=O)c1ccc(C(=O)NC[C@H]2COc3ccccc3O2)cc1-c1ccccc1C` had a concentration for half-maximal inhibition (IC50) in experiment [3] of 87 µM.

`COC(=O)[C@H](CCSC)NC(=O)c1ccc(OC[C@@H]2COc3ccccc3O2)cc1-c1ccccc1C` registered a half-inhibitory concentration (IC50) in experiment [3] of 193 µM.

As to `COC(=O)[C@H](CC(C)C)NC(=O)c1ccc(OC[C@H]2COc3ccccc3O2)cc1-c1ccccc1OC`, the inhibition entry in the experiment filed under Homo sapiens [1] and in the experiment listed under Homo sapiens [4] was “inactive” throughout. Moreover, it took 32 µM to reach half-maximal inhibition in experiment [3] (IC50).

With `COC(=O)[C@H](CCSC)NC(=O)c1ccc(OC[C@@H]2COc3ccccc3O2)cc1-c1ccccc1OC`, the IC50 in experiment [3] turned out to be 204 µM.

As for `COC(=O)[C@H](CC(C)C)NC(=O)c1ccc(OC[C@@H]2COc3ccccc3O2)cc1-c1ccccc1OC`, the inhibition entry in the experiment filed under Homo sapiens [1] and in the experiment filed under Homo sapiens [5] was “inactive” in each case. In addition, in experiment [3], the IC50 was determined as 17 µM.

Turning to `COC(=O)CNC(=O)c1ccc(OC[C@@H]2COc3ccccc3O2)cc1-c1ccccc1C`, the inhibition entry in the experiment listed under Homo sapiens [1] and in the experiment listed under Homo sapiens [4] was “inactive” in each case. In addition, in experiment [3], the IC50 turned out to be 0.7 µM.

As to `COC(=O)CNC(=O)c1ccc(OC[C@H]2COc3ccccc3O2)cc1-c1ccccc1OC`, the inhibition entry in the experiment listed under Homo sapiens [1] and in the experiment filed under Homo sapiens [2] was “inactive” throughout. Half-maximal inhibition in experiment [3] (IC50) required 71 µM.

In experiment [3], `COC(=O)CNC(=O)c1ccc(C(=O)NC[C@H]2COc3ccccc3O2)cc1-c1ccccc1OC` displayed an IC50 of 122 µM.

As for `COC(=O)[C@H](CCSC)NC(=O)c1ccc(OC[C@H]2COc3ccccc3O2)cc1-c1ccccc1C`, the half-inhibitory concentration (IC50) turned out to be 2.8 µM in experiment [6] and 6.6 µM in experiment [3].

`COC(=O)[C@H](CC(C)C)NC(=O)c1ccc(C(=O)NC[C@H]2COc3ccccc3O2)cc1-c1ccccc1OC` registered an IC50 in experiment [3] of 185 µM.

In the case of `COC(=O)[C@H](CC(C)C)NC(=O)c1ccc(C(=O)NC[C@H]2COc3ccccc3O2)cc1-c1ccccc1C`, in experiment [3], the midpoint of inhibition, the IC50, lay at 103 µM.

Take `COC(=O)CNC(=O)c1ccc(C(=O)NC[C@H]2COc3ccccc3O2)cc1-c1ccccc1C`: the half-inhibitory concentration (IC50) in experiment [3] turned out to be 113 µM.

With `COC(=O)[C@H](CC(C)C)NC(=O)c1ccc(OC[C@H]2COc3ccccc3O2)cc1-c1ccccc1C`, the inhibition result in the experiment listed under Homo sapiens [1] and in the experiment filed under Homo sapiens [5] was “inactive” in each case. The same molecule displayed an IC50 in experiment [3] of 3 µM.

`COC(=O)[C@H](CC(C)C)NC(=O)c1ccc(C(=O)NC[C@@H]2COc3ccccc3O2)cc1-c1ccccc1C` displayed an IC50 in experiment [3] of 88 µM.

In experiment [3], `COC(=O)[C@H](CCSC)NC(=O)c1ccc(C(=O)NC[C@H]2COc3ccccc3O2)cc1-c1ccccc1OC` came in with an IC50 of 252 µM.

With `COC(=O)CNC(=O)c1ccc(C(=O)NC[C@@H]2COc3ccccc3O2)cc1-c1ccccc1OC`, the IC50 in experiment [3] turned out to be 76 µM.
